Measured values as given in ChEMBL document CHEMBL5705905, “Pharmacological targeting of kinases MST1 and MST2 augments tissue repair and regeneration” (Sci Transl Med, 2016).
Calls of active or inactive are those of the source. No cut-off for these calls is given here.

Assays:
[1] = test system: Phosphatidylinositol 4,5-bisphosphate 3-kinase catalytic subunit alpha isoform (Homo sapiens), P42336 [E545A]; assay: Inhibition of PIK3CA E545A mutant (unknown origin) assessed as remaining activity at 1 uM by Kinome scan method relative to control
[2] = molecular target: Tyrosine-protein kinase JAK1 (Homo sapiens, UniProt P23458); assay: Inhibition of JAK1 JH2domain-pseudokinase (unknown origin) in presence of ATP by enzymatic assay
Mus musculus [3] = assay: Protection against APAP induced liver injury in mouse assessed as continual expansion of centrilobular necrotic lesions at 1 mg/kg, ip administered at 2.5 hrs by H&E staining; type: functional, organism-based
[4] = molecular target: Tyrosine-protein kinase JAK3 (Homo sapiens) (UniProt P52333); assay: Inhibition of JAK3 JH1 domain (unknown origin) assessed as remaining activity at 1 uM by Kinome scan method relative to control
HepG2 = assay: Induction of apoptosis in human HepG2 cells overexpressing MST2 assessed as necrosis cells at 3 uM by annexinV staining (Rvb =0.24 %); type: functional
[5] = molecular target: Calcium/calmodulin-dependent protein kinase type II subunit beta (Homo sapiens) (UniProt Q13554); assay: Inhibition of CAMK2B (unknown origin) assessed as remaining activity at 1 uM by Kinome scan method relative to control
Method in brief: (§1)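 Active-site-dependent competition-binding profiling (KINOMEscan) at 1 μM against a 468-kinase panel; compound supplied from a 10 mM DMSO stock. Read-out is ctrl% = (test signal − positive control signal)/(negative control signal − positive control signal) × 100. DMSO is the negative control (100%) and a control compound the positive control (0%). Lower ctrl% means tighter binding.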

[6] = molecular target: Receptor tyrosine-protein kinase erbB-2 (Homo sapiens) (UniProt P04626); assay: Inhibition of ERBB2 (unknown origin) assessed as remaining activity at 1 uM by Kinome scan method relative to control
[7] = molecular target: T1, Serine/threonine-protein kinase 4 (Homo sapiens, UniProt Q13043); assay: Binding affinity to MST1 (unknown origin) assessed as dissociation constant
T1 sequence (Q13043 whole entry): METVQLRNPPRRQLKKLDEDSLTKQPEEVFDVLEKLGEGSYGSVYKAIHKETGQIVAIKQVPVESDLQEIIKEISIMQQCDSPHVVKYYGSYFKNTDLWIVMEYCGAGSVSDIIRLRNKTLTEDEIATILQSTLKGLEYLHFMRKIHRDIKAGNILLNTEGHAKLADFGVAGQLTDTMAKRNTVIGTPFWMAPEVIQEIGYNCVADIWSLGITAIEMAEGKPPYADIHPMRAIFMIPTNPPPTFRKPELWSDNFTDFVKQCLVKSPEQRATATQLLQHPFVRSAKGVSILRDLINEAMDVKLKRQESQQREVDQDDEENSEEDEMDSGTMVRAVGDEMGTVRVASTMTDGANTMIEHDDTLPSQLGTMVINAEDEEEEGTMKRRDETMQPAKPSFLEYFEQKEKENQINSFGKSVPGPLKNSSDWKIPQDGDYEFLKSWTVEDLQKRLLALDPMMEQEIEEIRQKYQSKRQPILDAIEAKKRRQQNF

[8] = test system: Epidermal growth factor receptor (Homo sapiens), P00533 [UNDEFINED MUTATION]; assay: Inhibition of EGFR S752-I759del mutant (unknown origin) assessed as remaining activity at 1 uM by Kinome scan method relative to control
[9] = molecular target: TRAF2 and NCK-interacting protein kinase (Homo sapiens) (UniProt Q9UKE5); assay: Inhibition of TNIK (unknown origin) assessed as remaining activity at 1 uM by Kinome scan method relative to control
[10] = molecular target: Serine/threonine-protein kinase MARK1 (Homo sapiens) (UniProt Q9P0L2); assay: Inhibition of MARK1 (unknown origin) assessed as remaining activity at 1 uM by Kinome scan method relative to control
[11] = molecular target: Mitogen-activated protein kinase kinase kinase kinase 3 (Homo sapiens) (UniProt Q8IVH8); assay: Inhibition of MAP4K3 (unknown origin) assessed as remaining activity at 1 uM by Kinome scan method relative to control
Mitogen-activated protein kinase kinase kinase kinase 3 (Homo sapiens), sequence (Q8IVH8 whole entry): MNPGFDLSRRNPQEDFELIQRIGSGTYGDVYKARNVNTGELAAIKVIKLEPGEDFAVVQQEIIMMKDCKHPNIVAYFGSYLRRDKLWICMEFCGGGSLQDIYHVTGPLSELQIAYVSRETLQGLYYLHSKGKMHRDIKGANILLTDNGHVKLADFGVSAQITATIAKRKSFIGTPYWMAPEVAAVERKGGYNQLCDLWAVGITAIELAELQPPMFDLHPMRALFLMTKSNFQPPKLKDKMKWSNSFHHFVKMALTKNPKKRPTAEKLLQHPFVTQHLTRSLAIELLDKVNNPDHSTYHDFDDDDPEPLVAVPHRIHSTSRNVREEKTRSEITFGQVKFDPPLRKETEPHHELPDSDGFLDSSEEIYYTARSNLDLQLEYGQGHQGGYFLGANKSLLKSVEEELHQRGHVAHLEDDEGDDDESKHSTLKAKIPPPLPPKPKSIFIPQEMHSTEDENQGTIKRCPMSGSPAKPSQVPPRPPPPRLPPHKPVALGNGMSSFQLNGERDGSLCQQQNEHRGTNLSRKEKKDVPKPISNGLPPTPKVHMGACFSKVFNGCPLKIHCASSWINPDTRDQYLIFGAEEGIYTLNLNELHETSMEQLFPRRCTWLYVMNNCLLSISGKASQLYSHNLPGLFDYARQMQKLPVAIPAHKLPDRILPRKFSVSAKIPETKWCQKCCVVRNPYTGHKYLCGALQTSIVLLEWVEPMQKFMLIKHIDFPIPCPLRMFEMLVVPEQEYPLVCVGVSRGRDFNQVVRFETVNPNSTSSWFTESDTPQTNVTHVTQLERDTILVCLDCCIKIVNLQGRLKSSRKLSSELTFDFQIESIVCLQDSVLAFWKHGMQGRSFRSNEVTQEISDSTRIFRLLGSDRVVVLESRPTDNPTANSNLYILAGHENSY

[12] = molecular target: Serine/threonine-protein kinase TAO3 (Homo sapiens, UniProt Q9H2K8); assay: Binding affinity to TAOK3 (unknown origin) assessed as dissociation constant
Mus musculus [13] = assay: Protection against APAP induced liver injury in mouse assessed as cell death at 1 mg/kg, ip administered at 1.5 hrs in the presence of NAC relative to control; type: functional
[14] = molecular target: Calcium/calmodulin-dependent protein kinase type IV (Homo sapiens) (UniProt Q16566); assay: Inhibition of CAMK4 (unknown origin) assessed as remaining activity at 1 uM by Kinome scan method relative to control; method in brief: as §1
Calcium/calmodulin-dependent protein kinase type IV (Homo sapiens), sequence (Q16566 whole entry): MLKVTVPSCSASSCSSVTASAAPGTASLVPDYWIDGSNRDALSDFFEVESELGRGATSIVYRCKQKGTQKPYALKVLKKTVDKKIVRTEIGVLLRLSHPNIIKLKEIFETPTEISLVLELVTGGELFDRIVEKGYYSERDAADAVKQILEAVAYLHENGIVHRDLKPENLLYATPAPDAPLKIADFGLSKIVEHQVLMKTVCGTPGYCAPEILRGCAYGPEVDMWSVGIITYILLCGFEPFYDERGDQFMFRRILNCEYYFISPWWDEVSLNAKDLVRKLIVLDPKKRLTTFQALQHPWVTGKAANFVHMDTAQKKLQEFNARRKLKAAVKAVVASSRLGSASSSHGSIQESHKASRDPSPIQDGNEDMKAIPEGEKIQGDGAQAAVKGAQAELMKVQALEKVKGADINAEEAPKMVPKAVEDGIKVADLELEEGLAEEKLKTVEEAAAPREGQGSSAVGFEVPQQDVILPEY

[15] = molecular target: Transient receptor potential cation channel subfamily M member 6 (Homo sapiens) (UniProt Q9BX84); assay: Inhibition of TRPM6 (unknown origin) assessed as remaining activity at 1 uM by Kinome scan method relative to control
Transient receptor potential cation channel subfamily M member 6 (Homo sapiens), sequence (Q9BX84 whole entry): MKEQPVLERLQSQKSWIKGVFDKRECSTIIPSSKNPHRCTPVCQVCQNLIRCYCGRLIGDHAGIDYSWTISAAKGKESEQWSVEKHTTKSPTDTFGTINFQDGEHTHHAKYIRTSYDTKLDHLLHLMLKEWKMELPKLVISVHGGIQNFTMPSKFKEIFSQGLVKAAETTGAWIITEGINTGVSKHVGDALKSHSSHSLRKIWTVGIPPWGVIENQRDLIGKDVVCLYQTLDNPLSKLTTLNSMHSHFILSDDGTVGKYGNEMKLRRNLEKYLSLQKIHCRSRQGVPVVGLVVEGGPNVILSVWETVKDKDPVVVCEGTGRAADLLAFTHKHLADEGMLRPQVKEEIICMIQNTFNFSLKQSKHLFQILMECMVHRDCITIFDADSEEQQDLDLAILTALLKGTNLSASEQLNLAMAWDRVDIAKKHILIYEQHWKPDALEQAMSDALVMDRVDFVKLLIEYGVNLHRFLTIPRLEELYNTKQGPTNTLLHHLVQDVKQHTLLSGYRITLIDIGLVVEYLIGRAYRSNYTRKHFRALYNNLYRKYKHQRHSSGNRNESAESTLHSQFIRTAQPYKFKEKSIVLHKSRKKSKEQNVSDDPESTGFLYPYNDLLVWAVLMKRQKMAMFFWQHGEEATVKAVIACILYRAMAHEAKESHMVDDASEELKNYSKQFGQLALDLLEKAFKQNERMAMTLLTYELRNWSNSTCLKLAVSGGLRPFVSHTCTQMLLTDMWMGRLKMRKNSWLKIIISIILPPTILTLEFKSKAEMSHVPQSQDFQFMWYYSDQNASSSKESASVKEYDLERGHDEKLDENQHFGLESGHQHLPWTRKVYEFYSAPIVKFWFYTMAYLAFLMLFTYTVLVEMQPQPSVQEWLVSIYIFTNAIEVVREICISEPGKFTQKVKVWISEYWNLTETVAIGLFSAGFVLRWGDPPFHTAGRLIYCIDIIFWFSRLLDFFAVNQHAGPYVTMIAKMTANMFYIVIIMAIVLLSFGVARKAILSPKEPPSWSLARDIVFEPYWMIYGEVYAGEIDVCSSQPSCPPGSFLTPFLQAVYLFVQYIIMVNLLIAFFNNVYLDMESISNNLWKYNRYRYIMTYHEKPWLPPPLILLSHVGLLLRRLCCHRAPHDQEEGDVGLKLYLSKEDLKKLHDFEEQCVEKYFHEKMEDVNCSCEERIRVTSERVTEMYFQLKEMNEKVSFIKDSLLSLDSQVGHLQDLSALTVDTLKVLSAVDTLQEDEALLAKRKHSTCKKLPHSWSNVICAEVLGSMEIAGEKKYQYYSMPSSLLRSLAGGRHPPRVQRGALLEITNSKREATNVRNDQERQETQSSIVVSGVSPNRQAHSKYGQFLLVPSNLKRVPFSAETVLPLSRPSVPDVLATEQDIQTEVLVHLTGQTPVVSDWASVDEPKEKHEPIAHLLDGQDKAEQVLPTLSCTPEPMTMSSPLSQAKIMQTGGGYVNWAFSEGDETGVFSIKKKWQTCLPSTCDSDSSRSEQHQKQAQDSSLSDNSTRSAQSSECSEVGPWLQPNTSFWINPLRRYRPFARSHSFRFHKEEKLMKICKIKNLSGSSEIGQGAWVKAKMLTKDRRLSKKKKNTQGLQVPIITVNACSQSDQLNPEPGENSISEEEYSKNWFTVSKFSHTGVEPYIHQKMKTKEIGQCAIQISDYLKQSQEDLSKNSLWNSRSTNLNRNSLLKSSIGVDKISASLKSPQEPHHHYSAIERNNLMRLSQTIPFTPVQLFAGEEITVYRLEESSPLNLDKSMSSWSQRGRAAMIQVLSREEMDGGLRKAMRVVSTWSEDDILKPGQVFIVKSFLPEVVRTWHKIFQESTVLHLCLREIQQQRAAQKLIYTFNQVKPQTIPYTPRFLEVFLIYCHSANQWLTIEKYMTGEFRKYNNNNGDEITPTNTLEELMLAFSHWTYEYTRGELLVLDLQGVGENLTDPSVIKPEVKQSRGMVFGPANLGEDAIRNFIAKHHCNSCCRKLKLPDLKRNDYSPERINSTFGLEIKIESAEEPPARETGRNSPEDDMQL

[16] = Acute toxicity in mouse assessed as increase in CK19-positive cells at 1 mg/kg,ip administrated once a daily for 3 weeks by H and E staining based immunohistochemical analysis relative to control; type: organism-based, Liver; details: in vivo, 504 h
Method in brief: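 Postnatal mice dosed from 10 days of age with vehicle or 1 mg/kg once per day for 21 days (3 weeks). Vehicle is 0.1% citric acid aqueous solution containing 20% Kolliphor HS 15. Liver sections stained with H&E and by IHC for CK19 and BrdU, with positive cells quantified (n = 3). Liver/body weight ratio recorded (n = 4). Values are means ± SD versus vehicle, Student's t test.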

[17] = molecular target: MAP/microtubule affinity-regulating kinase 3 (Homo sapiens) (UniProt P27448); assay: Inhibition of MARK3 (unknown origin) assessed as remaining activity at 1 uM by Kinome scan method relative to control
MAP/microtubule affinity-regulating kinase 3 (Homo sapiens), sequence (P27448 whole entry, looked up, canonical isoform): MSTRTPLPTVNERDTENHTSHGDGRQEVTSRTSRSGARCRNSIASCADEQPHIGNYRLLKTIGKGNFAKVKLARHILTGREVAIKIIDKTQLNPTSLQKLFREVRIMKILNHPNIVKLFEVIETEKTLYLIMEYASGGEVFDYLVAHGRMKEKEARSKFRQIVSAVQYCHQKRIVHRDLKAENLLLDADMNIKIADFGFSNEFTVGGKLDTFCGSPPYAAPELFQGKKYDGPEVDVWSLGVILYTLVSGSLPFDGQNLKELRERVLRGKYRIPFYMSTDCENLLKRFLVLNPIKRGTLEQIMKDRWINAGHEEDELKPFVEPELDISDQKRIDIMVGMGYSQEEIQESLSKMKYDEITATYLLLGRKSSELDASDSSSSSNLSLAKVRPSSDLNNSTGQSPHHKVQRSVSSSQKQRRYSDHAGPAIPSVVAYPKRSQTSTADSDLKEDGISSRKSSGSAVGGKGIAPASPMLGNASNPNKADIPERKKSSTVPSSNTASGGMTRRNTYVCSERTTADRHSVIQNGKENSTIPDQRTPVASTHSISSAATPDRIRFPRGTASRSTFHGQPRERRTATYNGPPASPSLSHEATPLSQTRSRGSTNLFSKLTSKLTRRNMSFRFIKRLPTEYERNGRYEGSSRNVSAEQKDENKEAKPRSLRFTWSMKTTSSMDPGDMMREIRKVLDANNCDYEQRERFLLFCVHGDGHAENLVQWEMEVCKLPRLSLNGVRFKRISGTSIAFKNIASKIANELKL

[18] = molecular target: Phosphatidylinositol 4,5-bisphosphate 3-kinase catalytic subunit alpha isoform (Homo sapiens) (UniProt P42336); assay: Inhibition of PIK3CA (unknown origin) assessed as remaining activity at 1 uM by Kinome scan method relative to control
[19] = molecular target: Serine/threonine-protein kinase 26 (Homo sapiens, UniProt Q9P289); assay: Binding affinity to MST4 (unknown origin) assessed as dissociation constant
[20] = molecular target: Maternal embryonic leucine zipper kinase (Homo sapiens) (UniProt Q14680); assay: Inhibition of MELK (unknown origin) assessed as remaining activity at 1 uM by Kinome scan method relative to control
[21] = molecular target: Proto-oncogene tyrosine-protein kinase receptor Ret (Homo sapiens) (UniProt P07949); assay: Inhibition of RET (unknown origin) assessed as remaining activity at 1 uM by Kinome scan method relative to control
[22] = molecular target: Testis-specific serine/threonine-protein kinase 3 (Homo sapiens) (UniProt Q96PN8); assay: Inhibition of TSSK3 (unknown origin) assessed as remaining activity at 1 uM by Kinome scan method relative to control
[23] = molecular target: Serine/threonine-protein kinase TAO1 (Homo sapiens) (UniProt Q7L7X3); assay: Inhibition of TAOK1 (unknown origin) assessed as remaining activity at 1 uM by Kinome scan method relative to control
[24] = molecular target: High affinity nerve growth factor receptor (Homo sapiens) (UniProt P04629); assay: Inhibition of TRKA (unknown origin) assessed as remaining activity at 1 uM by Kinome scan method relative to control
High affinity nerve growth factor receptor (Homo sapiens), sequence (P04629 33-796 limits assumed): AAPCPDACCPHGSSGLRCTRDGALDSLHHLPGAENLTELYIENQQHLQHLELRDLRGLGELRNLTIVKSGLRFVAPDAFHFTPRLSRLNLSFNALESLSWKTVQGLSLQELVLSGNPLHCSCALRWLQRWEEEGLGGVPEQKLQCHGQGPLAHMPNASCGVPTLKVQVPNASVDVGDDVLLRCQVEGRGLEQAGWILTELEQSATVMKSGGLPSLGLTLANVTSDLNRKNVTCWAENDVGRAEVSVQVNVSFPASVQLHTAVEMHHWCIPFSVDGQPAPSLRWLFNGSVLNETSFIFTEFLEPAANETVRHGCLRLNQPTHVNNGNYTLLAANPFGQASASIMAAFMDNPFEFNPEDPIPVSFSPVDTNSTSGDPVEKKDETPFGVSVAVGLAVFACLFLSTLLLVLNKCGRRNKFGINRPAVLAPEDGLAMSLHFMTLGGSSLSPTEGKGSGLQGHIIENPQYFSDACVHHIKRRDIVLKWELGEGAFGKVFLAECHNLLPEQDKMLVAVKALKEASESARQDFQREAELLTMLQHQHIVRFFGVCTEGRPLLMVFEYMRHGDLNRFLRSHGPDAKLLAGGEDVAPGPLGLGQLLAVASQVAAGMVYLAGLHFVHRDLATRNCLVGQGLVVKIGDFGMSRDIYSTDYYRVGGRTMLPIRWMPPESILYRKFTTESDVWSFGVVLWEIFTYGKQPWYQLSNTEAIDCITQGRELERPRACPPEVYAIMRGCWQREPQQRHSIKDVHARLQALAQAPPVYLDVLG

CN1C(=O)c2sccc2N(C)c2nc(Nc3ccc(S(N)(=O)=O)cc3)ncc21
Activity [1]: 81%
IC50 [2]: 38.7 nM
Activity (Mus musculus [3]): Active
Activity [4]: 73%
Activity (HepG2): 0.27%
Activity [5]: 73%
Activity [6]: 100%
Kd [7]: 17 nM
Activity [8]: 100%
Activity [9]: 71%
Activity [10]: 92%
Activity [11]: 100%
Kd [12]: 610 nM
Activity (Mus musculus [13]): 100%
Activity [14]: 100%
Activity [15]: 94%
Activity [16]: 15%
Activity [17]: 98%
Activity [18]: 88%
Kd [19]: 16 nM
Activity [20]: 100%
Activity [21]: 100%
Activity [22]: 93%
Activity [23]: 2.6%
Activity [24]: 56%
